{
  "source": "ChEMBL document CHEMBL4364314",
  "about": "“Design, synthesis and biological evaluation of 6-deoxy O-spiroketal C-arylglucosides as novel renal sodium-dependent glucose cotransporter 2 (SGLT2) inhibitors for the treatment of type 2 diabetes” (Eur J Med Chem, 2019)",
  "key": {"[1]": {"test": "Cmax in mouse at 10 mg/kg, po administered as single dose", "format": "ADME, organism-based", "parameters": "dose 10 mg/kg, route oral", "details": "in vivo", "procedure,_shortened": "(§1)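 Mouse pharmacokinetics after a single intravenous dose of 2 mg/kg or a single oral dose of 10 mg/kg. Plasma parameters derived for each route; oral bioavailability calculated by comparing the two routes.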"}, "[2]": {"test": "Mean residence time infinity in mouse at 2 mg/kg, iv administered as single dose", "format": "ADME, organism-based", "details": "in vivo", "procedure,_shortened": "as §1"}, "[3]": {"species": "Homo sapiens", "test": "Selectivity ratio of IC50 for human full length SGLT1 to IC50 for human full length SGLT2", "procedure,_shortened": "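Ratio of IC50 at hSGLT1 to IC50 at hSGLT2, both from the [14C]methyl-α-D-glucopyranoside uptake assay in stably transfected NIH3T3 cells.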"}, "[4]": {"test": "Oral bioavailability in mouse at 10 mg/kg administered as single dose", "format": "ADME, organism-based", "details": "in vivo", "procedure,_shortened": "as §1"}, "[5]": {"test": "AUClast in mouse at 10 mg/kg, po administered as single dose", "format": "ADME, organism-based", "parameters": "dose 10 mg/kg, time 0 - last, route oral", "details": "in vivo", "procedure,_shortened": "as §1"}, "[6]": {"test": "Half-life in mouse at 10 mg/kg, po administered as single dose", "format": "ADME, organism-based", "details": "in vivo", "procedure,_shortened": "as §1"}, "[7]": {"test": "Clearance in mouse at 2 mg/kg, iv administered as single dose", "format": "ADME, organism-based", "details": "in vivo", "procedure,_shortened": "as §1"}, "[8]": {"test": "Mean residence time infinity in mouse at 10 mg/kg, po administered as single dose", "format": "ADME, organism-based", "details": "in vivo", "procedure,_shortened": "as §1"}, "[9]": {"test": "AUCinfinity in mouse at 2 mg/kg, iv administered as single dose", "format": "ADME, organism-based", "parameters": "dose 2 mg/kg, route intravenous, time infinity", "details": "in vivo", "procedure,_shortened": "as §1"}, "[10]": {"test": "AUCinfinity in mouse at 10 mg/kg, po administered as single dose", "format": "ADME, organism-based", "parameters": "dose 10 mg/kg, time infinity, route oral", "details": "in vivo", "procedure,_shortened": "as §1"}, "[11]": {"test": "Half-life in mouse at 2 mg/kg, iv administered as single dose", "format": "ADME, organism-based", "details": "in vivo", "procedure,_shortened": "as §1"}, "[12]": {"test_system": "Mus musculus", "test": "Effect on urine glucose excretion in C57BL/6J mouse at 1 mg/kg, po administered as single dose measured after 24 hrs assessed per 100 grams (reference value: 0.84 +/- 0.40 mg )", "format": "functional"}, "[13]": {"test_system": "Rattus norvegicus", "test": "Effect on urinary volume in Sprague-Dawley rat at 1 mg/kg, po administered as single dose measured after 24 hrs (reference value: 24.17 +/- 7.11 mL)", "format": "ADME, organism-based", "details": "in vivo"}, "[14]": {"test": "AUClast in mouse at 2 mg/kg, iv administered as single dose", "format": "ADME, organism-based", "parameters": "dose 2 mg/kg, route intravenous, time 0 - last", "details": "in vivo", "procedure,_shortened": "as §1"}, "[15]": {"test_system": "Mus musculus", "test": "Effect on urine glucose concentration in C57BL/6J mouse at 1 mg/kg, po administered as single dose measured after 24 hrs by glucose oxidase method (reference value: 0.74 +/- 0.14 mmol/L)", "format": "functional"}, "[16]": {"test_system": "Rattus norvegicus", "test": "Effect on urine glucose excretion in Sprague-Dawley rat 1 mg/kg, po administered as single dose measured after 24 hrs assessed per 100 grams (reference value: 0.51 +/- 0.40 mg)", "format": "functional"}, "[17]": {"test_system": "Mus musculus", "test": "Hypoglycemic activity in orally dosed C57BL/6J mouse assessed as glucose tolerance improvement administered as single dose measured after 120 mins post glucose challenge by OGTT", "format": "functional, organism-based", "procedure,_shortened": "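Male mice fasted overnight (14 h), then gavaged with 1 or 3 mg/kg or vehicle (0.9% NaCl, 0.5% methyl cellulose); n = 8. Glucose 3 g/kg given by gavage 2 h later. Blood glucose taken at -120, 0, 15, 30, 60, 90 and 120 min. AUC0-2 h by trapezoidal rule; t-test against vehicle.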"}, "[18]": {"molecular_target": "T1, Sodium/glucose cotransporter 2 (Homo sapiens, UniProt P31639)", "T1 sequence (P31639 whole entry)": "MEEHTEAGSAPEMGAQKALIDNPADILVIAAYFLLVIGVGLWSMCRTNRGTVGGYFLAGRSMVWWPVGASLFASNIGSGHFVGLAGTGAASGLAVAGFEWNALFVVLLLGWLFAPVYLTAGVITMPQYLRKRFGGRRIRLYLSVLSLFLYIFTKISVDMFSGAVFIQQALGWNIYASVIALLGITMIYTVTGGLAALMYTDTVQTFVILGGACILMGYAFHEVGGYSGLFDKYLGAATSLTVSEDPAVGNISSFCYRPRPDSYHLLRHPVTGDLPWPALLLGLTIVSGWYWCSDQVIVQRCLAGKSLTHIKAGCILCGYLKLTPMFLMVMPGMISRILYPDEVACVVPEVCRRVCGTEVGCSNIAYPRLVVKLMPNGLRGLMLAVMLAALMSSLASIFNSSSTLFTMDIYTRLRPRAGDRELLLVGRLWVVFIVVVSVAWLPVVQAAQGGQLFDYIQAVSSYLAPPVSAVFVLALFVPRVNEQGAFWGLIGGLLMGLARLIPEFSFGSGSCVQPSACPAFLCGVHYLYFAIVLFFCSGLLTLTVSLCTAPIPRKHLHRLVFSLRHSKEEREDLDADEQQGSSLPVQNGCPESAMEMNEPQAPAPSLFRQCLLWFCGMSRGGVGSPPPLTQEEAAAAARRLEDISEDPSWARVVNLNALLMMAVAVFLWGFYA", "test": "Inhibition of human full length SGLT2 expressed in NIH3T3 cells measured after 1 hr in presence of [14C]-methyl-alpha -D-glucopyranoside by scintillation counter method", "format": "cell-based", "procedure,_shortened": "(§2)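 Stable NIH3T3 lines from retroviral transduction of full-length hSGLT1 or hSGLT2 (pBABE-puro, 8 µg/mL polybrene, puromycin 2 µg/mL selection for 2 weeks). Cells plated 2 days ahead, 2 mmol/L sodium butyrate added day 2. Read by scintillation counting. Compound-free buffer served as negative control, sodium-free N-methyl-glucamine buffer as blank.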"}, "[19]": {"test": "Tmax in mouse at 10 mg/kg, po administered as single dose", "format": "ADME, organism-based", "details": "in vivo", "procedure,_shortened": "as §1"}, "[20]": {"test": "Volume of distribution at steady state in mouse at 2 mg/kg, iv administered as single dose", "format": "ADME, organism-based", "details": "in vivo, read-out: Vdss", "procedure,_shortened": "as §1"}, "[21]": {"test_system": "Mus musculus", "test": "Effect on urinary volume in C57BL/6J mouse at 1 mg/kg, po administered as single dose measured after 24 hrs (reference value: 1.24 +/- 0.45 mL)", "format": "ADME, organism-based", "details": "in vivo"}, "[22]": {"test_system": "Rattus norvegicus", "test": "Effect on urine glucose concentration in Sprague-Dawley rat at 1 mg/kg, po administered as single dose measured after 24 hrs by glucose oxidase method (reference value: 0.28 +/- 0.16 mmol/L)", "format": "functional"}, "[23]": {"molecular_target": "T2, Sodium/glucose cotransporter 1 (Homo sapiens, UniProt P13866)", "T2 sequence (P13866 whole entry)": "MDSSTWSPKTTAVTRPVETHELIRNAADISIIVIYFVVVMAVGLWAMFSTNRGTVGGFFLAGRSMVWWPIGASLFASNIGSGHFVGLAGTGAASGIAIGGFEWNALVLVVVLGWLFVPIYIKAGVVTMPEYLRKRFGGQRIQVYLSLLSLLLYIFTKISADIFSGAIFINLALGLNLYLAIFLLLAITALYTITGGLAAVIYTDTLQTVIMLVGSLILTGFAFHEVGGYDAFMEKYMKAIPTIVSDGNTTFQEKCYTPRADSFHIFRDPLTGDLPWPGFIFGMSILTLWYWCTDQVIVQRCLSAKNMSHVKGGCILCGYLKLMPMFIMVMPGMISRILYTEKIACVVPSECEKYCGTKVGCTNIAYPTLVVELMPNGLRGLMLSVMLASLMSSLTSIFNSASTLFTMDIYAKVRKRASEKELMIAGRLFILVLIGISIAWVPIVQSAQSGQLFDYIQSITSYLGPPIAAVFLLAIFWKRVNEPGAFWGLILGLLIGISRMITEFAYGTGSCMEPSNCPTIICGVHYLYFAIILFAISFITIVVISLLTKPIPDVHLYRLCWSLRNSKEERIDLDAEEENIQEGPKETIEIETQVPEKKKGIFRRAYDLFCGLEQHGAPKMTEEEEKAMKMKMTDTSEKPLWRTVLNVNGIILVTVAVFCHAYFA", "test": "Inhibition of human full length SGLT1 expressed in NIH3T3 cells measured after 1 hr in presence of [14C]-methyl-alpha -D-glucopyranoside by scintillation counter method", "format": "cell-based", "procedure,_shortened": "as §2"}},
  "data": [
    {"smiles": "CCc1ccc(Cc2cc3c(cc2C)CO[C@]32O[C@H](C)[C@@H](O)[C@H](O)[C@H]2O)s1", "values": [
      {"measurement": "Cmax", "setting": "[1]", "result": 740, "unit": "ng/mL"},
      {"measurement": "MRT inf", "setting": "[2]", "result": 13.1, "unit": "h"},
      {"measurement": "Ratio IC50", "setting": "[3]", "result": 216},
      {"measurement": "bioavailability", "setting": "[4]", "result": 53.4, "unit": "%"},
      {"measurement": "AUC(0-t)", "setting": "[5]", "result": 3010, "unit": "ng·h/mL"},
      {"measurement": "half-life", "setting": "[6]", "result": 5.95, "unit": "h"},
      {"measurement": "clearance", "setting": "[7]", "result": 19.9, "unit": "mL/min/kg"},
      {"measurement": "MRT inf", "setting": "[8]", "result": 8.9, "unit": "h"},
      {"measurement": "AUC(0-inf)", "setting": "[9]", "result": 2320, "unit": "ng·h/mL"},
      {"measurement": "AUC(0-inf)", "setting": "[10]", "result": 5580, "unit": "ng·h/mL"},
      {"measurement": "half-life", "setting": "[11]", "result": 10.8, "unit": "h"},
      {"measurement": "Activity", "setting": "[12]", "result": 110.53, "unit": "mg"},
      {"measurement": "Activity", "setting": "[13]", "result": 24.67, "unit": "mL"},
      {"measurement": "AUC(0-t)", "setting": "[14]", "result": 1130, "unit": "ng·h/mL"},
      {"measurement": "Activity", "setting": "[15]", "result": 92.99, "unit": "mmol/L"},
      {"measurement": "Activity", "setting": "[16]", "result": 134.23, "unit": "mg"},
      {"measurement": "Activity", "setting": "[17]", "result": "Dose-dependent effect"},
      {"measurement": "IC50", "setting": "[18]", "result": 4.5, "unit": "nM"},
      {"measurement": "Tmax", "setting": "[19]", "result": 0.33, "unit": "h"},
      {"measurement": "Vd", "setting": "[20]", "result": 10.1, "unit": "L/kg"},
      {"measurement": "Activity", "setting": "[21]", "result": 1.21, "unit": "mL"},
      {"measurement": "Activity", "setting": "[22]", "result": 93.8, "unit": "mmol/L"},
      {"measurement": "IC50", "setting": "[23]", "result": 1000, "unit": "nM"}
    ]}
  ]
}
